One test relates to Pseudomonas fluorescens. In words: Antimicrobial activity against Pseudomonas fluorescens ATCC 13525 after 24 hrs by MTT assay. The following applies: ATCC 13525, 24 h. In general terms: Formazan colour is commonly taken as a measure of viable cells.
In a further test the test system is Staphylococcus aureus. Nature of the test: Antimicrobial activity against Staphylococcus aureus ATCC 6538 after 24 hrs by MTT assay. The following applies: ATCC 6538, 24 h.
A further test deals with Escherichia coli. In words: Antimicrobial activity against Escherichia coli after 24 hrs by MTT assay.
The subject of another test is Bacillus subtilis. Nature of the test: Antimicrobial activity against Bacillus subtilis ATCC 6633 after 24 hrs by MTT assay. The format is functional. The following applies: ATCC 6633, 24 h. The method, boiled down:
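Mueller-Hinton medium (casein hydrolysate, soluble starch, beef extract). Compounds were serially diluted in DMSO in medium, with an inoculum of about 10⁵ cfu/mL, and incubated at 37 °C for 24 h. MIC was read visually. MTT (2 mg/mL in PBS, pH 7.4) was then added for 4–5 h at room temperature. Dye was extracted with isopropanol containing 5% 1 mol/L HCl for 12 h, and OD was read at 550 nm.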

≈ marks a conversion by molar mass, not a printed value.

In general, MIC refers to the smallest concentration in the dilution series that meets the test's criterion for growth inhibition. The low end stands for inhibition by little substance, the high end for a need for much substance. For `Cc1oc(-c2ccccc2C(F)(F)F)nc1N1N=C(c2ccc(Cl)cc2Cl)CC1N1CCc2ccccc2C1` (stereo unspecified), the minimum inhibitory concentration (MIC) against Pseudomonas fluorescens was > 50 µg/mL; with Staphylococcus aureus, 3.12 µg/mL (≈ 5.47 µM); in the test with Escherichia coli, > 50 µg/mL; in the test on Bacillus subtilis, 3.12 µg/mL (≈ 5.47 µM).
On to `COc1ccc2c(c1)CN(C1CC(c3ccc(Cl)cc3Cl)=NN1c1nc(-c3ccccc3F)oc1C)CC2` (stereo unspecified), for which the MIC is > 50 µg/mL with Pseudomonas fluorescens, 1.56 µg/mL (≈ 2.83 µM) in the test with Staphylococcus aureus, > 50 µg/mL with Escherichia coli and 1.56 µg/mL (≈ 2.83 µM) in the test on Bacillus subtilis.
Consider `COc1ccc2c(c1)CN(C1CC(c3ccccc3C(F)(F)F)=NN1c1nc(-c3ccccc3F)oc1C)CC2` (stereo unspecified), for which the MIC amounted to 50 µg/mL (≈ 90.8 µM) in the test on Pseudomonas fluorescens, 50 µg/mL (≈ 90.8 µM) against Staphylococcus aureus, 50 µg/mL (≈ 90.8 µM) in the test with Escherichia coli and 12.5 µg/mL (≈ 22.7 µM) with Bacillus subtilis.
Turning to `C=Cc1ccccc1-c1nc(N2N=C(c3ccccc3)CC2N2CCc3ccc(OC)cc3C2)c(C)o1` (stereo unspecified), the MIC against Pseudomonas fluorescens is > 50 µg/mL; against Staphylococcus aureus, 50 µg/mL (≈ 102 µM); with Escherichia coli, > 50 µg/mL; with Bacillus subtilis, 50 µg/mL (≈ 102 µM).
Take `COc1ccc2c(c1)CN(C1CC(c3ccccc3C(F)(F)F)=NN1c1nc(-c3ccc(F)cc3F)oc1C)CC2` (stereo unspecified): the MIC against Pseudomonas fluorescens is 25 µg/mL (≈ 44 µM); in the test with Staphylococcus aureus it was 12.5 µg/mL (≈ 22 µM); in the test on Escherichia coli it was 25 µg/mL (≈ 44 µM); in the test on Bacillus subtilis, 3.12 µg/mL (≈ 5.5 µM).
Take `Cc1oc(-c2ccccc2F)nc1N1N=C(c2ccccc2F)CC1N1CCc2ccccc2C1` (stereo unspecified): the MIC in the test with Pseudomonas fluorescens is 50 µg/mL (≈ 106 µM); against Staphylococcus aureus, 12.5 µg/mL (≈ 26.6 µM); against Escherichia coli, > 50 µg/mL; in the test with Bacillus subtilis, 12.5 µg/mL (≈ 26.6 µM).
As to `Cc1oc(-c2ccccc2C(F)(F)F)nc1N1N=C(c2ccc(-c3ccco3)cc2)CC1N1CCc2ccccc2C1` (stereo unspecified), the MIC came out at 50 µg/mL (≈ 87.9 µM) in the test with Pseudomonas fluorescens, 3.12 µg/mL (≈ 5.5 µM) in the test on Staphylococcus aureus, 50 µg/mL (≈ 87.9 µM) in the test on Escherichia coli and 1.56 µg/mL (≈ 2.75 µM) in the test with Bacillus subtilis.
For `COc1ccc2c(c1)CN(C1CC(c3ccc(Cl)cc3Cl)=NN1c1nc(-c3ccccc3C(F)(F)F)oc1C)CC2` (stereo unspecified), the MIC was > 50 µg/mL in the test with Pseudomonas fluorescens, 1.56 µg/mL (≈ 2.6 µM) against Staphylococcus aureus, > 50 µg/mL in the test with Escherichia coli and 3.12 µg/mL (≈ 5.2 µM) against Bacillus subtilis.
With `Cc1oc(-c2ccccc2C(F)(F)F)nc1N1N=C(c2ccccc2F)CC1N1CCc2ccccc2C1` (stereo unspecified), the MIC against Pseudomonas fluorescens was > 50 µg/mL; with Staphylococcus aureus, 6.25 µg/mL (≈ 12 µM); in the test on Escherichia coli, > 50 µg/mL; with Bacillus subtilis, 6.25 µg/mL (≈ 12 µM).
`Cc1oc(-c2ccccc2F)nc1N1N=C(c2ccccc2C(F)(F)F)CC1N1CCc2ccccc2C1` (stereo unspecified): the MIC in the test on Pseudomonas fluorescens came out at 50 µg/mL (≈ 96.1 µM); in the test on Staphylococcus aureus, 6.25 µg/mL (≈ 12 µM); against Escherichia coli, 50 µg/mL (≈ 96.1 µM); against Bacillus subtilis it was 12.5 µg/mL (≈ 24 µM).
For `C=Cc1ccccc1-c1nc(N2N=C(c3ccccc3F)CC2N2CCc3ccc(OC)cc3C2)c(C)o1` (stereo unspecified), the MIC against Pseudomonas fluorescens amounted to 50 µg/mL (≈ 98.3 µM); against Staphylococcus aureus it was 50 µg/mL (≈ 98.3 µM); against Escherichia coli, 50 µg/mL (≈ 98.3 µM); against Bacillus subtilis, 12.5 µg/mL (≈ 24.6 µM).
In the case of `Cc1oc(-c2ccccc2C(F)(F)F)nc1N1N=C(c2ccccc2)CC1N1CCc2ccccc2C1` (stereo unspecified), the MIC in the test with Pseudomonas fluorescens worked out at 50 µg/mL (≈ 99.5 µM); against Staphylococcus aureus, 25 µg/mL (≈ 49.7 µM); in the test on Escherichia coli, 50 µg/mL (≈ 99.5 µM); in the test on Bacillus subtilis, 12.5 µg/mL (≈ 24.9 µM).
Take `C=Cc1ccccc1-c1nc(N2N=C(c3ccc(-c4ccco4)cc3)CC2N2CCc3ccccc3C2)c(C)o1` (stereo unspecified): the MIC in the test with Pseudomonas fluorescens is 50 µg/mL (≈ 94.9 µM); against Staphylococcus aureus, 1.56 µg/mL (≈ 2.97 µM); in the test with Escherichia coli, > 50 µg/mL; against Bacillus subtilis it was 3.12 µg/mL (≈ 5.93 µM).
Regarding `Cc1oc(-c2ccccc2C(F)(F)F)nc1N1N=C(c2ccccc2C(F)(F)F)CC1N1CCc2ccccc2C1` (stereo unspecified), the MIC amounted to 50 µg/mL (≈ 87.6 µM) in the test with Pseudomonas fluorescens, 6.25 µg/mL (≈ 11 µM) in the test with Staphylococcus aureus, 50 µg/mL (≈ 87.6 µM) in the test on Escherichia coli and 6.25 µg/mL (≈ 11 µM) in the test with Bacillus subtilis.
On to `Cc1oc(-c2ccccc2F)nc1N1N=C(c2ccccc2)CC1N1CCc2ccccc2C1` (stereo unspecified), for which the MIC amounted to 12.5 µg/mL (≈ 27.6 µM) against Pseudomonas fluorescens, 6.25 µg/mL (≈ 13.8 µM) with Staphylococcus aureus, 6.25 µg/mL (≈ 13.8 µM) against Escherichia coli and 25 µg/mL (≈ 55.2 µM) against Bacillus subtilis.
In the case of `C=Cc1ccccc1-c1nc(N2N=C(c3ccc(Cl)cc3Cl)CC2N2CCc3ccccc3C2)c(C)o1` (stereo unspecified), the minimal inhibitory concentration (MIC) in the test with Pseudomonas fluorescens was 50 µg/mL (≈ 94.4 µM); in the test on Staphylococcus aureus, 3.12 µg/mL (≈ 5.9 µM); in the test on Escherichia coli it was > 50 µg/mL; in the test on Bacillus subtilis it was 6.25 µg/mL (≈ 11.8 µM).
As to `Cc1oc(-c2ccccc2F)nc1N1N=C(c2ccc(-c3ccco3)cc2)CC1N1CCc2ccccc2C1` (stereo unspecified), the MIC was 25 µg/mL (≈ 48.2 µM) against Pseudomonas fluorescens, 3.12 µg/mL (≈ 6.03 µM) in the test with Staphylococcus aureus, > 50 µg/mL against Escherichia coli and 1.56 µg/mL (≈ 3.01 µM) against Bacillus subtilis.
Take `C=Cc1ccccc1-c1nc(N2N=C(c3ccc(Cl)cc3Cl)CC2N2CCc3ccc(OC)cc3C2)c(C)o1` (stereo unspecified): the MIC with Pseudomonas fluorescens is > 50 µg/mL; with Staphylococcus aureus it was 3.12 µg/mL (≈ 5.59 µM); with Escherichia coli it was 50 µg/mL (≈ 89.4 µM); against Bacillus subtilis it was 3.12 µg/mL (≈ 5.59 µM).
For `Cc1oc(-c2ccc(F)cc2F)nc1N1N=C(c2ccccc2)CC1N1CCc2ccccc2C1` (stereo unspecified), the MIC was 50 µg/mL (≈ 106 µM) in the test on Pseudomonas fluorescens, 12.5 µg/mL (≈ 26.6 µM) against Staphylococcus aureus, 12.5 µg/mL (≈ 26.6 µM) in the test on Escherichia coli and 12.5 µg/mL (≈ 26.6 µM) in the test on Bacillus subtilis.
Take `COc1ccc2c(c1)CN(C1CC(c3ccccc3)=NN1c1nc(-c3ccccc3C(F)(F)F)oc1C)CC2` (stereo unspecified): the MIC in the test with Pseudomonas fluorescens was > 50 µg/mL; against Staphylococcus aureus, 25 µg/mL (≈ 46.9 µM); against Escherichia coli it was 50 µg/mL (≈ 93.9 µM); against Bacillus subtilis, 12.5 µg/mL (≈ 23.5 µM).
For the compound `C=Cc1ccccc1-c1nc(N2N=C(c3ccc(-c4ccco4)cc3)CC2N2CCc3ccc(OC)cc3C2)c(C)o1` (stereo unspecified), the MIC is 25 µg/mL (≈ 44.9 µM) in the test with Pseudomonas fluorescens, 3.12 µg/mL (≈ 5.61 µM) against Staphylococcus aureus, > 50 µg/mL against Escherichia coli and 3.12 µg/mL (≈ 5.61 µM) in the test with Bacillus subtilis.
On to `NC[C@H]1O[C@H](O[C@H]2[C@H](O)[C@@H](O[C@H]3O[C@H](CO)[C@@H](O)[C@H](N)[C@H]3O)[C@H](N)C[C@@H]2N)[C@H](O)[C@@H](O)[C@@H]1O` [KANAMYCIN], for which the MIC against Pseudomonas fluorescens was 3.12 µg/mL (≈ 6.45 µM); against Staphylococcus aureus, 1.56 µg/mL (≈ 3.22 µM); in the test with Escherichia coli, 3.12 µg/mL (≈ 6.45 µM); against Bacillus subtilis, 0.39 µg/mL (≈ 0.805 µM).
`C=Cc1ccccc1-c1nc(N2N=C(c3ccccc3C(F)(F)F)CC2N2CCc3ccccc3C2)c(C)o1` (stereo unspecified): the MIC against Pseudomonas fluorescens was 50 µg/mL (≈ 94.6 µM); against Staphylococcus aureus, 12.5 µg/mL (≈ 23.6 µM); in the test on Escherichia coli it was > 50 µg/mL; with Bacillus subtilis, 12.5 µg/mL (≈ 23.6 µM).
`COc1ccc2c(c1)CN(C1CC(c3ccccc3)=NN1c1nc(-c3ccc(F)cc3F)oc1C)CC2` (stereo unspecified): the MIC against Pseudomonas fluorescens was found to be 25 µg/mL (≈ 49.9 µM); against Staphylococcus aureus, 6.25 µg/mL (≈ 12.5 µM); with Escherichia coli, 50 µg/mL (≈ 99.9 µM); in the test with Bacillus subtilis it was 6.25 µg/mL (≈ 12.5 µM).
`C=Cc1ccccc1-c1nc(N2N=C(c3ccccc3)CC2N2CCc3ccccc3C2)c(C)o1` (stereo unspecified): the minimal inhibitory concentration (MIC) in the test on Pseudomonas fluorescens, in the test on Staphylococcus aureus, against Escherichia coli and against Bacillus subtilis was 12.5 µg/mL (≈ 27.1 µM) throughout.
Take `COc1ccc2c(c1)CN(C1CC(c3ccccc3)=NN1c1nc(-c3ccccc3F)oc1C)CC2` (stereo unspecified): the minimal inhibitory concentration (MIC) against Pseudomonas fluorescens was > 50 µg/mL; in the test on Staphylococcus aureus it was 25 µg/mL (≈ 51.8 µM); in the test with Escherichia coli, > 50 µg/mL; in the test with Bacillus subtilis it was 25 µg/mL (≈ 51.8 µM).
On to `COc1ccc2c(c1)CN(C1CC(c3ccccc3F)=NN1c1nc(-c3ccc(F)cc3F)oc1C)CC2` (stereo unspecified), for which the minimal inhibitory concentration (MIC) against Pseudomonas fluorescens was found to be 50 µg/mL (≈ 96.4 µM); in the test with Staphylococcus aureus, 6.25 µg/mL (≈ 12.1 µM); against Escherichia coli it was 50 µg/mL (≈ 96.4 µM); in the test on Bacillus subtilis it was 3.12 µg/mL (≈ 6.03 µM).
With `Cc1oc(-c2ccc(F)cc2F)nc1N1N=C(c2ccccc2C(F)(F)F)CC1N1CCc2ccccc2C1` (stereo unspecified), the MIC amounted to 12.5 µg/mL (≈ 23.2 µM) in the test on Pseudomonas fluorescens, 6.25 µg/mL (≈ 11.6 µM) in the test with Staphylococcus aureus, 25 µg/mL (≈ 46.4 µM) against Escherichia coli and 12.5 µg/mL (≈ 23.2 µM) against Bacillus subtilis.
For the compound `COc1ccc2c(c1)CN(C1CC(c3ccccc3F)=NN1c1nc(-c3ccccc3C(F)(F)F)oc1C)CC2` (stereo unspecified), the MIC against Pseudomonas fluorescens worked out at 25 µg/mL (≈ 45.4 µM); in the test on Staphylococcus aureus, 25 µg/mL (≈ 45.4 µM); in the test with Escherichia coli, 50 µg/mL (≈ 90.8 µM); in the test with Bacillus subtilis it was 25 µg/mL (≈ 45.4 µM).
